Assays:
HeLa = experiment: Antiproliferative activity against human HeLa cells assessed as cell viability after 72 hrs by MTT assay; format: functional, cell-based
In short: (§1)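 A549 and HeLa cells grown in DMEM with 10% FBS and penicillin/streptomycin. Plated at 8 × 10^3 cells/well and held 18 h at 37 °C in 5% CO2. Medium replaced with compound in complete medium at varied concentrations for 72 h at 37 °C, then MTT read.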

A549 = experiment: Antiproliferative activity against human A549 cells after 72 hrs by MTT assay; format: functional, cell-based; conditions: A549, 72 h; in short: as §1
HL-60 = experiment: Antiproliferative activity against human HL60 cells after 72 hrs by MTT assay; format: functional, cell-based; conditions: HL-60, 72 h
Jurkat = experiment: Antiproliferative activity against human Jurkat cells after 72 hrs by MTT assay; format: functional, cell-based
K562 = experiment: Antiproliferative activity against human K562 cells after 72 hrs by MTT assay; format: functional, cell-based; conditions: K562, 72 h
[1] = Inhibition of tubulin polymerization after 20 mins by turbidimetry
In short: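 Tubulin (10 µM) in glutamate buffer was preincubated with varied compound concentrations at 30 °C, then cooled to 0 °C. GTP was added and the mixture warmed to 30 °C in cuvettes while turbidity was recorded.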

[2] = Inhibition of tubulin polymerization after 20 mins by turbidimetry

Structure (SMILES) | IC50 (HeLa) [µM] | IC50 (A549) [µM] | IC50 (HL-60) [µM] | IC50 (Jurkat) [µM] | IC50 (K562) [µM] | inhibition [1] [%] | IC50 [2] [µM]
COc1ccccc1-c1c(C(=O)c2cc(OC)c(OC)c(OC)c2)sc2ccccc12 | 5 | > 10 | 2.9 | 2.9 | 3.4 |  | 
COc1cc(C(=O)c2sc3ccccc3c2-c2ccc(Cl)cc2)cc(OC)c1OC | 5.2 | 7.5 | 3.3 | 3.7 | 4.2 |  | 
COc1cc(C(=O)c2sc3ccccc3c2Nc2ccc(C)cc2)cc(OC)c1OC | 3.5 | 2.6 | 4.6 | 1.7 | 1.6 |  | 
CCOc1ccc(-c2c(C(=O)c3cc(OC)c(OC)c(OC)c3)sc3ccccc23)cc1 | 3 | 3.1 | 3.5 | 4.1 | 3.1 |  | 
COc1ccc(-c2c(C(=O)c3cc(OC)c(OC)c(OC)c3)sc3ccccc23)c(OC)c1 | 3.9 | 5.8 | 4.6 | 4 | 4.1 |  | 
COc1ccc(-c2c(C(=O)c3cc(OC)c(OC)c(OC)c3)sc3ccccc23)cc1 | 4.2 | 4.4 | 1.6 | 1.6 | 1.7 |  | 
COc1cc(C(=O)c2sc3ccccc3c2Nc2ccc(Cl)cc2)cc(OC)c1OC | 3.7 | 3.1 | 5.4 | 1.9 | 1.1 |  | 
COc1ccc(-c2c(C(=O)c3cc(OC)c(OC)c(OC)c3)sc3ccccc23)cc1C | > 10 | > 10 | > 10 | > 10 | > 10 |  | 
COc1ccc(Nc2c(C(=O)c3cc(OC)c(OC)c(OC)c3)sc3ccccc23)cc1 | 7.7 | 9.3 | 3.7 | 3.5 | 2.9 |  | 
COc1ccc(OC)c(-c2c(C(=O)c3cc(OC)c(OC)c(OC)c3)sc3ccccc23)c1 |  | > 10 | > 10 | > 10 | > 10 |  | 
CCOc1ccc(Nc2c(C(=O)c3cc(OC)c(OC)c(OC)c3)sc3cc(C)ccc23)cc1 | 4.3 | 5.8 | 4 | 5 | 4.3 | 50 | 
COc1cc(C(=O)c2sc3ccccc3c2-c2ccc(F)cc2)cc(OC)c1OC | 3 | 3.2 | 3.2 | 2.3 | 2.1 |  | 
COc1cc(C(=O)c2sc3ccccc3c2-c2ccccc2)cc(OC)c1OC | 1.9 | 5 | 1.7 | 1.5 | 2.1 |  | 
COc1cc(C(=O)c2sc3ccccc3c2-c2ccc(C)cc2)cc(OC)c1OC | 3.7 | 7.8 | 1.4 | 3.3 | 3.5 |  | 
COc1cc(C(=O)c2sc3cc(C)ccc3c2Nc2ccc(C)cc2)cc(OC)c1OC | 0.98 | 1.9 | 1.9 | 2.5 | 1.4 |  | 15
COc1cc(C(=O)c2sc3ccccc3c2Nc2ccccc2)cc(OC)c1OC | 2.7 | 3 | 5.2 | 1.6 | 2.3 |  | 
COc1cc(C(=O)c2sc3ccccc3c2-c2ccc(SC)cc2)cc(OC)c1OC | 3.5 | 5.4 | 1.3 | 1.9 | 1.8 |  | 
